In ChEMBL document CHEMBL1134233, “Synthesis of phenylglycine derivatives as potent and selective antagonists of group III metabotropic glutamate receptors” (2001):

Columns and labels:
[1] = Antagonist activity at Group III Metabotropic glutamate receptor in rat spinal cord in the presence of (S)AP4 at 100 uM as agonist challenge; type: functional
Procedure, shortened: (§1)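 Neonatal rat spinal cord, one-point assay run in triplicate. A single antagonist concentration was tested against a single agonist-evoked response, expressed as percent antagonism. The agonist was (2R,4R)-APDC for group II and (S)-AP4 for group III.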

[2] = Antagonist activity at Group II Metabotropic glutamate receptor in rat spinal cord in the presence of (2R,4R)APDC at 1 uM as agonist challenge; type: functional; procedure, shortened: as §1
[3] = Antagonist activity at Group III Metabotropic glutamate receptor in rat spinal cord; Not effective at 1 mM; type: functional
[4] = Antagonist activity at Group III Metabotropic glutamate receptor in rat spinal cord; type: functional
Procedure, shortened: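 Neonatal rat spinal cord preparation. Concentration–response curves to the group III agonist (S)-AP4 were constructed with and without the antagonist, and an apparent KD was derived from the curve shift.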

[5] = Antagonist activity at Group III Metabotropic glutamate receptor in rat spinal cord; Not effective at 50 uM; type: functional
[6] = Antagonist activity at Group I Metabotropic glutamate receptor in rat spinal cord; Not effective at 1 mM; type: functional
[7] = Antagonist activity at Group II Metabotropic glutamate receptor in rat spinal cord; type: functional
Procedure, shortened: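 Neonatal rat spinal cord preparation. Concentration–response curves to (1S,3S)-ACPD or (2R,4R)-APDC were built with and without antagonist to give an apparent K_D. For weak antagonists, a single antagonist concentration was tested against a single agonist-induced response in triplicate and reported as % antagonism.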

[8] = Antagonist activity at Group I Metabotropic glutamate receptor in rat spinal cord; type: functional
[9] = Antagonist activity at Group I Metabotropic glutamate receptor in rat spinal cord in the presence of (1S,3R)APCD at 1 mM as agonist challenge

Structure (SMILES)	KDs [4] [µM]	KDs [7] [µM]	other results
COc1cc(C(C)(N)C(=O)O)ccc1P(=O)(O)O (centres undefined)	–	–	KDs [1]: 4.8 µM; KDs [2]: 51 µM
CC(N)(C(=O)O)c1cccc(CP(=O)(O)O)c1 (centres undefined)	–	–	KDs [3]: No effect
Cc1cc(P(=O)(O)O)ccc1C(C)(N)C(=O)O (centres undefined)	180	–	–
COc1cc(C(N)(C(=O)O)C2CC2)ccc1P(=O)(O)O (centres undefined)	–	–	KDs [5]: No effect
CC(N)(C(=O)O)c1ccc(P(=O)(O)O)cc1 (centres undefined)	9.2	113	KDs [6]: No effect
CC(N)(C(=O)O)c1ccc(C(=O)O)cc1 (centres undefined)	227	479	KDs [8]: 144 µM
CC(N)(C(=O)O)c1ccc(P(=O)(O)O)c(Cl)c1 (centres undefined)	6.8	726	KDs [6]: No effect
Cc1cc(C(C)(N)C(=O)O)ccc1P(=O)(O)O (centres undefined)	5.5	–	–
NC(C(=O)O)(c1ccc(P(=O)(O)O)cc1)C1CC1 (centres undefined)	1.7	53	Inhibition [9]: 70%
CCOP(=O)(O)c1ccc(C(C)(N)C(=O)O)cc1OC (centres undefined)	–	–	KDs [1]: 13 µM
